Calb FLC: C. albicans growth modulation with fluconazole; C. albicans CaCi-2 (fluconazole-resistant clinical isolate) + fluconazole, Alamar Blue growth, 48 h; growth inhibition, % (no concentration beside the values); actives 0.57% (n = 300,000); AID 1979;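 active = growth inhibition above about 58% in most replicates, limit read from the data, passing the limit was not always enough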;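 note: all wells also contain fluconazole at 8 µg/ml as a sub-toxic cotreatment; 0% = median of DMSO wells and 100% = median of geldanamycin control wells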
VIM-2 inh: blocks Pseudomonas aeruginosa VIM-2 metallo-beta-lactamase; purified VIM-2, nitrocefin hydrolysis, epi-absorbance fluorescence; inhibition, % at 5.6 µM; actives 0.89% (n = 290,000);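 active = inhibition above the mean of all tested compounds plus 3 SD, cutoff set per screening run, cut at about 7.5% in these data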;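 note: red hydrolysis product quenches plate fluorescence so inhibitors raise well fluorescence; 0% = enzyme with DMSO and 100% = DMSO without enzyme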
ASAP1 inh: inhibitors of human ASAP1 ArfGAP activity. Q9ULH1. ASAP1-stimulated ARF1 GTP hydrolysis, GDP FP detection. inhibition, % at 16.5 µM. actives 0.19% (n = 360,000); in the data active = inhibition above about 25%;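 note: 0% = vehicle with enzyme and substrate and 100% = no enzyme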
Target sequence (Q9ULH1 325-724 limits assumed): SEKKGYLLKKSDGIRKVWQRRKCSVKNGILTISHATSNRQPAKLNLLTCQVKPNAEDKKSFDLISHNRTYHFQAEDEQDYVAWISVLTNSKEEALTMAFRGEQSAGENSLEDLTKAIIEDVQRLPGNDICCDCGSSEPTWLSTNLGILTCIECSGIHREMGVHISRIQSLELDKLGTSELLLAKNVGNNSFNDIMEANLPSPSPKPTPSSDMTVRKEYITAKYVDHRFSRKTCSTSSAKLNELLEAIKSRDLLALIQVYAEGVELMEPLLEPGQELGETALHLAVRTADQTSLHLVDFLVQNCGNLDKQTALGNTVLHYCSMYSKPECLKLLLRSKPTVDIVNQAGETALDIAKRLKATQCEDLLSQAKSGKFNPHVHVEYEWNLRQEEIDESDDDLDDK
IMP-1 inhibitor: inhibitors of Pseudomonas aeruginosa IMP-1 metallo-beta-lactamase; purified IMP-1, nitrocefin hydrolysis, epi-absorbance fluorescence; inhibition, % at 5.6 µM; actives 0.45% (n = 290,000);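 active = inhibition above the mean plus 3 SD of all compounds in the same screening run, cut at about 4.5% in these data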;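 note: 0% = IMP-1 with DMSO and 100% = DMSO wells lacking enzyme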
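System: Purified recombinant IMP-1 metallo-beta-lactamase enzyme | Measured by: Fluorescence quenching readout, ex 480/em 530 nm | Replication: Singlicate | Incubation: 15 min preincubation plus 25 min reaction at 25 °C | Evaluation: Percent inhibition from optical density relative to buffer-blank wells | Benchmarks: DMSO with and without IMP-1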
PHOSPHO1 inh: PHOSPHO1 (human) inhibition; inhibition, % at 13.3 µM; actives 1.1% (n = 290,000); recombinant PHOSPHO1, absorbance phosphatase assay; in the data active = inhibition above about 60%
Target sequence (Q8TCT1 whole entry, looked up): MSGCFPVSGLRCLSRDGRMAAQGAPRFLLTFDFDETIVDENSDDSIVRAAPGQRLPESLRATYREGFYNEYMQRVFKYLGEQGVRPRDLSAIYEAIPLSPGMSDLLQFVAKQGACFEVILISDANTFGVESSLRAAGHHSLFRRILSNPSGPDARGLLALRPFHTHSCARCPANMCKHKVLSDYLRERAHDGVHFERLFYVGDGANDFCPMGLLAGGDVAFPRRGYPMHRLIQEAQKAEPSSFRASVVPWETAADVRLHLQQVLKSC
ARFGAP1 inh: rat ARFGAP1 inhibition; Arfgap1-stimulated ARF1 GTP hydrolysis, GDP FP detection; inhibition, % at 16.5 µM; actives 0.26% (n = 360,000); AID 651572;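 active = inhibition above a per-plate limit, mean inhibition of low control wells plus 3 SD, cut at about 25% in these data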;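 note: 0% = DMSO wells with enzyme and 100% = wells lacking Arfgap1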
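material = rat Arfgap1 catalytic domain, aa 1-136 | also added = human ARF1(Δ1-17)-GTP substrate | compound dosing = one concentration, 16.5 µM, DMSO 1.26% | times = GTP hydrolysis reaction 2 h at 25 °C | measured by = FP, GDP Alexa 633 tracer displaced from anti-GDP antibody, 620/688 nm | evaluation = percent inhibition of Arfgap1-stimulated GTP hydrolysis | replication = single well per compound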
* marks the source's active call; other numbers are inactive results; x = no result shown. A selection: hits, their analogues and other compounds. The true share with any hit is near 2.6%.

SMILES	Calb FLC	VIM-2 inh	ASAP1 inh	IMP-1 inhibitor	PHOSPHO1 inh	ARFGAP1 inh
CCOc1ccc(Br)cc1S(=O)(=O)Nc1ccc(C(=O)Nc2ccccc2OC)cc1	7	-2	15	-3	-5	5
Cc1ccccc1OCC(O)Cn1c(SC(C)C)nc2c1c(=O)[nH]c(=O)n2C (configuration not stated)	-8	-5	-10	-2	91*	-7
COc1ccc(-c2nnc3c4ccccc4c(C)nn23)cc1	-6	7	4	-2	21	1
CC(C)Nc1nc(NC(C)C)nc(Nn2cnnc2)n1	-6	-1	-14	-1	15	-8
Cc1oc(-c2ccc(Cl)cc2)cc1-c1nn2c(-c3ccco3)nnc2s1	x	x	x	x	92*	x
COc1cc2sc3cc(NCCCN4CCOCC4)ccc3c(=O)c2cc1OC	x	x	11	x	x	31*
COCc1nnc(NC(=O)c2ccc(S(=O)(=O)N3CCCCCC3)cc2)o1	80*	-5	3	-6	25	1
O=C(O)/C=C/c1ccc(S(=O)(=O)Nc2ccc(OCc3ccccc3)cc2)cc1	-9	-1	-3	-2	15	0
CC1=C(C(=O)N2CCOCC2)CC(CC(=O)NC2CC2)C(=O)N1Cc1ccc(F)cc1 (configuration not stated)	x	x	8	x	x	2
COc1ccc(N2CCN(C(c3cccs3)C(C)NC(=O)C(=O)N3CCOCC3)CC2)cc1 (configuration not stated)	-6	-2	0	-2	65*	2
O=C(CSc1nc2ccsc2c(=O)n1CC1CCC(C(=O)O)CC1)c1ccc(Cl)cc1 (configuration not stated)	-4	-1	-8	14*	59	-6
CC(=O)Nc1ccc(NC(=O)C(C)n2nc([N+](=O)[O-])c(Br)c2C)cc1 (configuration not stated)	-20	-2	-11	-2	63*	11
CCCCn1c(-c2ccc([N+](=O)[O-])cc2)n[nH]c1=S	-1	13*	3	-2	102*	-2
[O-][N+]1=c2ccc(Nc3ccccc3)cc2=NC12CCCCC2	108*	-2	-4	-3	8	-3
CCOC(=O)CSc1ccc(C(=O)N2CCN(C)CC2)cc1[N+](=O)[O-]	102*	-3	-19	-2	-19	-12
CCOc1ccc(-n2c(-c3ccc(OC)cc3)c[n+]3c2CCCCC3)cc1	110*	-2	-3	-2	4	2
CN(c1ccc(C(=O)Nc2cccnc2)cc1)S(=O)(=O)c1ccc(Cl)cc1	1	-3	-4	0	63*	6
O=C1N=C(N2CCCCC2)S/C1=C\c1ccc(Br)cc1	16	3	-2	4.7*	24	10
Cc1cc(OCC(=O)NNC(=S)NC(=O)c2cccs2)ccc1Cl	104*	-6	-2	-6	22	6
O=C(NCC1CCCO1)C1CCCN(S(=O)(=O)c2cccc(C(F)(F)F)c2)C1 (configuration not stated)	-3	1	-2	4.6*	23	-2
Cc1cccc(C)c1NC(=O)C1(C)CN(S(C)(=O)=O)CC(=O)N1C1CC1 (configuration not stated)	x	x	-6	x	x	5
COC(=O)[C@]12C[C@H](CC(=O)NCc3ccc(C)o3)C(=O)N(Cc3ccccc3)C1=C[C@H](C1CCCC1)O[C@@H]2C	x	x	11	x	x	2
O=C1O[C@@H](c2ccccc2)C[C@@H](O)C(=O)CCCCc2ccccc21	x	x	-5	x	x	-16
O=C(NC1CCN(C(=S)NCc2ccco2)CC1)NC12CC3CC(CC(C3)C1)C2	-1	-1	-8	-2	89*	-1
CCn1c(-c2ccccc2Cl)nn(CC(=O)Nc2ccccc2C)c1=S	4	-4	-5	-3	100*	-4
SMILES	Calb FLC	VIM-2 inh	ASAP1 inh	IMP-1 inhibitor	PHOSPHO1 inh	ARFGAP1 inh
CC1=CC(=O)c2c(O)ccc(O)c2C1=O	x	3	x	5.3*	28	x
Nc1n[nH]c(-c2cccc([N+](=O)[O-])c2)n1	93*	-1	-9	-2	9	5
CCCCCCC(=O)Nc1nc(C)c(-c2csc(Nc3ccc(Cl)cc3)n2)s1	-12	-3	x	-2	72*	x
Cc1nc2c(-c3ccccc3)c(C)nn2c(C)c1CCC(=O)NCc1ccco1	x	0	-7	0	0	7
Cc1ccc(C)c(C(=O)CSc2n[nH]c(-c3ccncc3)n2)c1	5	0	-13	-4	64*	10
C[C@@H]1CN([C@@H](C)CO)C(=O)CCCn2cc(nn2)CO[C@H]1CN(C)C(=O)c1ccncc1	x	x	-3	x	x	-7
C#CCNC(=O)c1cc2c(Br)ccc(Br)c2nc1N	x	x	14	x	x	7
COc1ccc(/C=C/C(=O)Nc2cc(S(=O)(=O)N3CCCCC3)ccc2N2CCCCC2)cc1OC	37	-3	1	-2	5	-9
N/C(=N\OC(=O)c1ccccc1Br)c1cccc([N+](=O)[O-])c1	-6	-3	6	2	10	4
COC(=O)c1cc2c(c3c4cc(OC)ccc4n(S(=O)(=O)c4cccc(C)c4)c13)C(=O)N(Cc1ccccc1OC)C2	x	x	-11	x	x	14
COc1ccc(S(=O)(=O)N2CCC[C@@H]2C(=O)N2CCC[C@H]2C(=O)NCc2ccncc2)cc1C	x	x	5	x	x	-4
CC12CCC(c3c(CO)nn(-c4ccccc4)c31)C2(C)C (configuration not stated)	10	-3	-4	1	-17	9
Fc1ccc(N/N=C/c2cccnc2)c(F)c1	112*	2	-2	-1	-37	-2
CCOC(=O)C(C(=O)Nc1ccccn1)C1CCCCC1 (configuration not stated)	-7	-2	-10	-2	70*	12
CCc1c(-c2ccc(F)cc2)ncn1CCc1ccccc1OC	x	x	11	x	x	-2
C=CCCCCCCCCc1nc(SCC(=O)O)n[nH]1	-3	-2	-8	-3	-8	-4
O=C(O)c1ccccc1C(=O)NCc1ccc(F)cc1	-8	2	3	0	8	-5
CCCCCCCCN1C(=O)[C@@H](CC(=O)NCc2cccc(C(F)(F)F)c2)C[C@@]2(C(=O)OC)C1=C[C@H](C(C)(C)C)O[C@@H]2C	x	x	0	x	x	8
CC(C)C1CC(N(C)C)=CC(=S)N1 (configuration not stated)	x	x	21	x	x	-12
Cc1ccc(-c2ccc(/C=N/NC(N)=S)o2)cc1	-3	-5	-8	-4	-98	5
CC(C)c1cc[n+](-c2nc([O-])sc2C=O)cc1	4	-1	9	-4	-19	4
Cc1ccccc1-c1ccc2c(c1)[C@@H]1C[C@H](N(C)S(=O)(=O)c3ccc(Cl)cc3)[C@H]([C@H](C)O)CN1CC2	x	x	1	x	x	-1
C[C@H]1CN([C@@H](C)CO)C(=O)CCCn2cc(nn2)CO[C@@H]1CN(C)S(=O)(=O)c1ccccc1F	x	x	13	x	x	10
